# Results taken from ChEMBL document CHEMBL5674882, “Benzolactam-related compounds promote apoptosis of HIV-infected human cells via protein kinase C-induced HIV latency reversal” (J Biol Chem, 2019).
# Activity calls are given as the source filed them. No cut-off for these calls is given here.
# Tests used:
# [1] = Toxicity in human U-937 cells assessed as reduction in cell viability after 48 hrs by WST8 assay; type: cell-based
# Outline: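 Parental, uninfected lines (A3.01 for ACH-2, U937 for U1) at 5 × 10^5 cells/ml cultured with or without drug. Viable cells read at 48 h (day 2) and expressed as % of untreated control. CC50 taken as the concentration lowering viability by 50%.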
# [2] = target: T1, Protein kinase C (PKC) (Homo sapiens) (UniProt O94806+P41743+P17252+P05129+Q05655+P05771+Q05513+Q02156+P24723+Q15139+Q04759); test: Activation of PKC in human J-Lat 6.3 cells infected with latent HIV-1 assessed as reversal of HIV-1 latency by measuring increase of GFP-positive cells at 10 uM in presence of PKC theta/delta/epsilon/eta inhibitor PKCtheta/delta inhibitor incubated for 24 hrs by flow cytometry; type: cell-based
# Outline: (§1)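 J-Lat 6.3 cells pretreated 3 h with a PKC inhibitor: Gö 6983 1 µM, Gö 6976 1 µM, GF 109203X 1 µM, PKCθ/δ inhibitor 10 µM, or Rottlerin 1 µM. Then exposed to 10 µM compound for 24 h; GFP-positive cells counted by flow cytometry. Mean ± S.D.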
# [3] = target: T1, Protein kinase C (PKC) (Homo sapiens); test: Activation of PKC in human U1 cells infected with latent HIV-1 assessed as reversal of HIV-1 latency by measuring increase in p24 antigen level at 1 to 10000 nM incubated for 48 hrs by chemiluminescent enzyme immunoassay; type: cell-based; conditions: filed as activator, dose 1-10000 nM
# Outline: (§2)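 ACH-2 or U1 cells (5 × 10^5 cells/ml) incubated 48 h with graded drug concentrations. Supernatant p24 antigen measured by automated chemiluminescent immunoassay. EC50 calculated taking the maximum response with excess PMA as 100%. Means ± S.D. of three independent experiments.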
# [4] = test system: U1; test: Induction of apoptosis in human U1 cells assessed as caspase-3 activation at 1 uM incubated for 24 hrs by flow cytometry (reference value: 1.86%); type: functional
# Outline: (§3)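 Cells fixed in 1% paraformaldehyde, permeabilized, stained 30 min on ice with anti-active caspase-3 mAb, and analysed by flow cytometry. Three independent experiments.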
# [5] = test system: U1; test: Induction of apoptosis in human U1 cells at 1 uM incubated for 48 hrs by propidium iodide/annexin-V staining based flow cytometry (reference value: 3.16%); type: functional
# [6] = Induction of apoptosis in human CEM A3.01 cells assessed as caspase-3 activation at 1 uM incubated for 24 hrs by flow cytometry; type: functional; outline: as §3
# [7] = test system: ACH-2 cell line; test: Induction of apoptosis in human ACH-2 cells assessed as caspase-3 activation at 1 uM incubated for 24 hrs by flow cytometry; type: functional; outline: as §3
# [8] = test system: Jurkat; test: Induction of apoptosis in human Jurkat cells assessed as caspase-3 activation at 1 uM incubated for 24 hrs by flow cytometry; type: functional; outline: as §3
# [9] = test system: U1; test: Induction of apoptosis in human U1 cells at 1 uM incubated for 48 hrs after pre-incubated for 2 hrs with 20 uM caspase inhibitor Q-VD-Oph by propidium iodide/annexin-V staining based flow cytometry; type: functional, cell-based
# Outline: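 ACH-2 or U1 cells pretreated 2 h with 20 µM pan-caspase inhibitor Q-VD-Oph, then exposed to 1 µM compound for 48 h. Annexin-V/PI staining by flow cytometry; apoptotic proportions compared with and without Q-VD-Oph. Mean ± S.D.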
# [10] = target: T1, Protein kinase C (PKC) (Homo sapiens); test: Activation of PKC in human J-Lat 6.3 cells infected with latent HIV-1 assessed as reversal of HIV-1 latency by measuring increase of GFP-positive cells at 10 uM in presence of PKC alpha/beta/gamma inhibitor GF109203X incubated for 24 hrs by flow cytometry; type: cell-based; outline: as §1
# [11] = target: T1, Protein kinase C (PKC) (Homo sapiens); test: Activation of PKC in human J-Lat 10.6 cells infected with latent HIV-1 assessed as reversal of HIV-1 latency by measuring increase of GFP-positive cells at 100 to 400 nM in presence of 500 nM GSK525762A incubated for 24 hrs by flow cytometry; type: cell-based; conditions: filed as activator, dose 100-400 nM
# [12] = target: T1, Protein kinase C (PKC) (Homo sapiens); test: Activation of PKC in human J-Lat 10.6 cells infected with latent HIV-1 assessed as reversal of HIV-1 latency by measuring increase of GFP-positive cells at 100 to 400 nM in presence of 200 nM Prostratin incubated for 24 hrs by flow cytometry; type: cell-based; conditions: filed as activator, dose 100-400 nM
# [13] = test system: J-Lat 6.3; test: Induction of apoptosis in human J-Lat 6.3 cells assessed as caspase-3 activation at 1 uM incubated for 24 hrs by flow cytometry (reference value: 2.43%); type: functional; outline: as §3
# [14] = target: Protein kinase C (PKC); test: Activation of PKC in human J-Lat 10.6 cells infected with latent HIV-1 assessed as reversal of HIV-1 latency by measuring increase of GFP-positive cells at 1 to 10000 nM incubated for 24 hrs by flow cytometry; type: cell-based
# Outline: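 J-Lat 10.6 or J-Lat 6.3 cells (5 × 10^5 cells/ml) incubated 24 h with graded drug concentrations; % GFP-positive cells determined by flow cytometry. Means ± S.D. of three independent experiments.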
# [15] = test system: ACH-2 cell line; test: Induction of apoptosis in human ACH-2 cells assessed as cleaved-PARP level at 1 uM incubated for 24 hrs by flow cytometry (reference value: 1.64%); type: functional
# Outline: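 Cells fixed, permeabilized, stained on ice with anti-cleaved PARP (Asp-214) mAb; % cleaved-PARP cells by flow cytometry. Means ± S.D. of three independent experiments.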
# [16] = test system: ACH-2 cell line; test: Induction of apoptosis in human ACH-2 cells at 1 uM incubated for 48 hrs by propidium iodide/annexin-V staining based flow cytometry (reference value: 3.16%); type: functional
# [17] = Toxicity in human CD4+ T-cells assessed as elevation of supernatant cytokine concentrations of IL-6 incubated for 24 hrs in presence of JQ1 by bead-based immunoassay; conditions: cd4+ t cell
# Outline: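 Purified CD4+ T-cells from healthy donors treated 24 h with 1 μm drug, 1 μm JQ1, or the combination. IL-2, IL-5, IL-6, IL-13, TNFα and IFN-γ in supernatants measured by flow-cytometry bead-based Th1/Th2 immunoassay. Run in duplicate.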
# [18] = target: T1, Protein kinase C (PKC) (Homo sapiens); test: Activation of PKC in human ACH-2 cells infected with latent HIV-1 assessed as reversal of HIV-1 latency by measuring increase in p24 antigen level at 1 to 10000 nM incubated for 48 hrs by chemiluminescent enzyme immunoassay; type: cell-based; conditions: ACH-2 cell line, filed as activator, dose 1-10000 nM; outline: as §2
# [19] = target: T1, Protein kinase C (PKC) (Homo sapiens); test: Activation of PKC in human J-Lat 6.3 cells infected with latent HIV-1 assessed as reversal of HIV-1 latency by measuring increase of GFP-positive cells at 10 uM in presence of PKC alpha/beta inhibitor Go-6976 incubated for 24 hrs by flow cytometry; type: cell-based; outline: as §1
# [20] = Toxicity in human CD4+ T-cells assessed as increase in ratio of CD25+ cells incubated for 24 hrs by flow cytometry; type: cell-based; conditions: cd4+ t cell
# Outline: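 Primary CD4+ T-cells from healthy donors treated with drug for 24 h. Cells stained with anti-CD25 and anti-CD69 antibodies (plus CD3, CD4, HLA-DR) for 30 min on ice, then marker-positive proportions quantified by flow cytometry.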
# [21] = target: T1, Protein kinase C (PKC) (Homo sapiens); test: Activation of PKC in human J-Lat 6.3 cells infected with latent HIV-1 assessed as reversal of HIV-1 latency by measuring increase of GFP-positive cells at 10 uM in presence of pan-PKC inhibitor Go-6983 incubated for 24 hrs by flow cytometry; type: cell-based; outline: as §1
structure (smiles),measurement,setting,value
CCCCCCCCCCc1ccc2c(c1)N(C)[C@@H](C(C)C)C(=O)N[C@H](CO)C2,CC50 at 48 h,[1],61.2 µM
same,Activity,[2],inactive
same,Activity,[3],Active
same,Activity,[4],7.7%
same,Activity,[5],28.4%
same,Activity,[6],2.01%
same,Activity,[7],23%
same,Activity,[8],2.63%
same,Activity,[9],inactive
same,Activity,[10],inactive
same,Activity,[11],Active
same,Activity,[12],Active
same,Activity,[13],21.9%
same,EC50,[14],10.6 µM
same,Activity,[15],21.5%
same,Activity,[16],58%
same,Activity,[17],Non-Toxic
same,Activity,[18],Active
same,Activity,[19],inactive
same,Activity,[20],Non-Toxic
same,Activity,[21],inactive
